pPAFAH inh: pPAFAH (human) enzyme inhibition. inhibition, % at 3.39 µM. AID 463082. actives 1.5% (n = 330,000). recombinant pPAFAH, FP-rhodamine probe fluorescence polarization;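 active means inhibition above the mean inhibition across the screen plus 3 SD, cut at about 25% in these data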;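 further: inhibitors block binding of the rhodamine activity-based probe so polarization drops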
Target sequence (Q13093 whole entry, looked up): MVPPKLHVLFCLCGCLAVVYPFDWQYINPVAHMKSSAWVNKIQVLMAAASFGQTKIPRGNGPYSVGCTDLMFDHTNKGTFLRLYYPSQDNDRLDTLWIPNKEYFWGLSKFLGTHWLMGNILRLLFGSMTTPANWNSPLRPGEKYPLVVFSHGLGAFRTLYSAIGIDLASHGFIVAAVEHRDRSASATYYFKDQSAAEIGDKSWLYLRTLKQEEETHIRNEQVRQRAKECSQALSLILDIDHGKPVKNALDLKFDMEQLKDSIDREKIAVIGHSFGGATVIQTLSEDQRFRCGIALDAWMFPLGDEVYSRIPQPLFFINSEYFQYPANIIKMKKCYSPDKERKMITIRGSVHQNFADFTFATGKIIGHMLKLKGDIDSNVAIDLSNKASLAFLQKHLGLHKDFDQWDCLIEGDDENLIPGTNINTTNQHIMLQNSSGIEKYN
PAFAH1B2 inh: inhibitors of human PAFAH1B2. recombinant PAFAH1B2, FP-rhodamine activity probe, fluorescence polarization. inhibition, % at 3.39 µM. actives 1.2% (n = 340,000);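 active means inhibition above the mean of all tested compounds plus 3 SD, cut at about 24% in these data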
PAFAH1B3 inh: inhibitors of human PAFAH1B3. AID 492972. recombinant PAFAH1B3, FP-rhodamine probe, fluorescence polarization. inhibition, % at 3.39 µM. actives 0.28% (n = 340,000). Q15102;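 active means inhibition above the screen-wide average of all tested compounds plus 3 SD, cut at about 25% in these data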
PAFAH2 inh: inhibitors of human PAFAH2; AID 492956; actives 0.99% (n = 340,000); inhibition, % at 3.39 µM; recombinant PAFAH2, FP-rhodamine activity probe, fluorescence polarization;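 active means inhibition above the mean over all tested compounds plus 3 SD, cut at about 30% in these data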;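 further: inhibitors block probe labeling of enzyme so polarization drops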
mABHD4 FP: ABHD4 (mouse) inhibition, primary FP screen; inhibition, % at 8.92 µM; actives 0.54% (n = 370,000); purified mABHD4, FP-Rh probe fluorescence polarization; AID 720543;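 active means inhibition exceeding the mean over every tested compound plus 3 SD, cut at about 30% in these data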
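Assay system: wild-type mouse ABHD4 protein; compound: single nominal dose of 8.92 µM, 0.89% DMSO final; schedule: 45 min + 60 min at 25 °C; measured by: FP readout, ex 525 nm / em 598 nm; evaluation: % inhibition of FP-Rh probe binding versus controls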
HTRA1 inh: blocks human HTRA1 serine peptidase | Q92743 | recombinant HTRA1, FP-rhodamine activity-based probe, fluorescence polarization | inhibition, % at 5.96 µM | actives 0.5% (n = 340,000) | AID 504803; in the data active means inhibition above about 36%
PAFAH2 FP conf: confirmation of human PAFAH2 inhibitors; shares compounds with PAFAH2 inh; recombinant PAFAH2, FP-rhodamine activity probe, fluorescence polarization; inhibition, % at 3.39 µM; actives 65% (n = 2,300);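 active means mean inhibition over three repeats above a set limit taken from the earlier primary screen, cut at about 30% in these data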;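 further: inhibitor blocks binding of rhodamine activity probe so polarization falls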
Hits are given with their value; - = inactive; . = no result shown. Hits are enriched below; roughly 2.8% of the tested compounds scored in any of these assays.

SMILES	pPAFAH inh	PAFAH1B2 inh	PAFAH1B3 inh	PAFAH2 inh	mABHD4 FP	HTRA1 inh	PAFAH2 FP conf
O=C(COC(=O)c1ccc(Cl)nc1)NC1CCCCCC1	-	-	-	-	-	-	.
O=C(NCc1ccc(Cl)cc1)c1cccnc1	-	-	-	-	-	-	.
Cc1nn(-c2ccccc2)c(C)c1/C=C/C(=O)OCC(=O)Nc1ncc(Cl)cc1Cl	-	-	-	49	-	-	55
COC(=O)C1=C(C)NC(C)=C(C(=O)OC)C1c1cc2cc(C)ccc2[nH]c1=O	-	-	-	-	-	-	.
O=C(COC(=O)c1ccccc1C(=O)N1CCN(c2ccccc2)CC1)Nc1ccc(F)cc1	-	-	-	74	-	-	60
CCC(=O)OC1(C)C(=O)C=C2C=C(CCCC(=O)OC)OC=C2C1=O (stereo unspecified)	-	-	-	-	-	-	.
COc1ccc(C)cc1NC(=O)COC(=O)c1c(C)noc1C	-	-	-	45.8	-	-	-
Cc1cc(C)n(-c2ccc(C(=O)OCC(=O)Nc3cc(S(C)(=O)=O)ccc3Cl)cc2)n1	-	-	-	35.8	-	-	-
CCOC(=O)c1c(CC(C)C)csc1/N=C/C1C(=O)CCCC1=O	-	-	-	33.4	-	-	-
COc1cc(/C=C/C(=O)OCC(=O)NCc2cccs2)ccc1OCC#N	-	-	-	53	-	-	52
Cc1cc(C)c(S(=O)(=O)N2CCN(C(=O)N3CCCCC3)CC2)c(C)c1	-	-	-	33.6	-	-	29.8
O=C(C1CCC1)N1CCc2cc(S(=O)(=O)C3CCN(Cc4ccc(F)cc4)CC3)ccc21	.	.	.	.	-	.	.
Cc1ccc(-c2ccc(/C=N/NC(=O)Cc3nnc(N)s3)o2)cc1Cl	-	-	-	55	-	-	-
Nc1ccc(C(=O)OCc2nc3c(ccc4ccccc43)[nH]2)cc1	-	-	-	80	-	-	82
COc1cccc(/C=C/C(=O)OCC(=O)NCC2CCCCC2)c1OC	-	-	-	80	-	-	79
C[C@H]1COC(=O)[C@@H](Cc2ccc(F)cc2)C/C=C\C[C@H](CC(=O)N(CCO)Cc2ccccc2)C(=O)N1	-	-	-	-	-	-	.
COc1ccc2cc(-c3cn(C(=O)N(c4ccccc4)c4ccccc4)nn3)ccc2c1	.	.	.	.	-	.	.
CC(C)CC(NC(=O)C1CCC(=O)N1C(=O)OCc1ccccc1)C(=O)NC(Cc1ccccc1)C(N)=O (stereo unspecified)	-	-	-	52	-	-	48
O=C(CSc1nnc(COc2ccccc2)n1-c1ccccc1)Nc1ccc2c(c1)OCO2	.	.	.	.	-	.	.
Cc1ccsc1C(=O)OCC(=O)NCCC1=CCCCC1	-	-	-	32	-	-	-
Nc1ccc(C(=O)OCc2nc3cc4ccccc4cc3[nH]2)cc1	-	-	-	85	-	-	83
O=C(CC12CC3CC(CC(C3)C1)C2)NCC(=O)N1CCCC1	-	-	-	75.3	-	-	70.6
Cc1nc(NC(=O)COC(=O)c2ccc(CO)cc2)c(Cl)cc1Cl	-	-	-	44	-	-	-
COCc1cccc(-c2cc(C(=O)OC)c3n(c2=O)CCC3)c1	.	.	.	.	-	.	.
C/C=C/C(=O)OCC(=O)Nc1ccc(C)c(S(=O)(=O)N(C)C)c1	-	-	-	57	-	-	48
SMILES	pPAFAH inh	PAFAH1B2 inh	PAFAH1B3 inh	PAFAH2 inh	mABHD4 FP	HTRA1 inh	PAFAH2 FP conf
COc1ccc(CNCC#Cc2ccc(C(F)(F)F)cc2)c(OC)c1	.	.	.	.	-	.	.
CCN(CC)S(=O)(=O)c1cccc(NC(=O)COC(=O)c2cccs2)c1	-	-	-	61	-	-	46
O=C(COC(=O)/C=C/c1ccc([N+](=O)[O-])cc1)NC1CCCCC1	-	-	-	-	-	-	.
CC1=C[C@]2(CN(CC3CC3)C3=N[C@H](c4ccccc4)CC(=O)N32)n2c(=O)n(-c3ccccc3)c(=O)n2C1	.	.	.	.	-	.	.
CCOC(=O)[C@]12CCCCC/C=C\1N(CCc1ccc(Cl)cc1)C(=O)[C@H]2CC(=O)N1CCN(C(=O)C2CC2)CC1	.	.	.	.	-	.	.
Cc1cccc(C)c1NC(=O)CN(C)C(=O)c1cc([N+](=O)[O-])ccc1N1CCOCC1	-	-	-	-	-	-	.
COc1cc(OC)cc(-c2nnc(Nc3nc4c(F)cccc4s3)o2)c1	-	-	-	36	-	-	31
CCSc1nnc(NC(=O)CSc2c(Cl)cccc2Cl)s1	-	-	-	50	-	-	42
COc1cc(SC)ccc1C(=O)OCC(=O)NCC(C)C	-	-	-	45	-	-	-
CC1CCCCC1NC(=O)COC(=O)c1cccn1C (stereo unspecified)	-	-	-	85	-	-	68
CC(C)N(C(=O)COC(=O)c1ccc(Cl)nc1)C(C)C	-	-	-	-	-	-	.
COc1cc(/C=C/C(=O)OCC(=O)Nc2cc(C)on2)ccc1OCC#N	.	-	-	-	-	-	.
O=[N+]([O-])c1cnc2ccccc2c1Sc1ccccc1	.	.	.	.	-	.	.
O=C(O/N=C/C1=C(Cl)c2ccccc2CC1)c1ccc(F)cc1	-	-	-	35	-	-	40
N=C1S/C(=C\c2ccc(-c3cccc(Cl)c3)o2)C(=O)N1c1nccs1	-	-	-	45	-	-	-
COc1ccc(N2CC(O)=C(c3nc(-c4ccc(F)cc4)cs3)C2=N)cc1OC	-	-	-	41	-	-	42
Cc1ccc(C(=O)N/N=C/c2ccc([N+](=O)[O-])s2)cc1	-	-	-	-	-	-	.
O=C(COC(=O)c1ccccc1C(=O)c1ccc(Cl)cc1)NCc1ccccc1	-	-	-	34	-	-	-
O=C(COC(=O)C1CCCCC1)Nc1cc([N+](=O)[O-])ccc1F	-	-	-	49	-	-	-
COC(=O)[C@H](CC(C)C)N(CCc1cn(Cc2ccc(C)cc2)nn1)S(=O)(=O)c1ccccc1Br	.	.	.	.	-	.	.
Cc1cc(NC(=O)COC(=O)c2cc3c(s2)CCC(C)C3)no1 (stereo unspecified)	-	-	-	30	-	-	-
Cc1sc2nc(-c3ccccc3)oc(=O)c2c1C	-	-	-	81	-	-	65
O=C(NC(=S)NNC(=O)[C@H]1C[C@@H]1c1ccccc1)c1ccc(F)cc1	-	-	-	-	-	-	.
Cc1ccc(NC2c3ncccc3C(=O)N2Cc2cccs2)cc1C (stereo unspecified)	-	-	-	69	-	-	-
Cc1ccc(N2CCN(/N=C\c3cccnc3)CC2)cc1	.	.	.	.	-	.	.
O=C(COC(=O)c1cc(-c2cccs2)nn1-c1ccccc1)Nc1cccc([N+](=O)[O-])c1	-	-	-	32.3	-	-	38.6
